The values that follow come from ChEMBL document CHEMBL2311527, “Synthesis of cembranoid analogues and evaluation of their potential as quorum sensing inhibitors” (Bioorg Med Chem, 2013).

Calls of active or inactive are those of the source. The rule behind the calls is not given here.

In experiment [1] the test system is Chromobacterium violaceum. The experiment can be described thus: Inhibition of quorum sensing system in Chromobacterium violaceum ATCC 31532 assessed as inhibition of violacein pigment production measured per disk after 48 hrs by NCCLS disk diffusion method. Put shortly:
(§1)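 Sterile 5.2 mm filter-paper disks were loaded with 30.0, 15.0, 7.5, 5.0 and 2.5 per disk from MeOH solutions and air-dried for 1 h. They were placed on trypticase soy agar spread with C. violaceum broth culture (10^6 cfu/mL, 0.5 McFarland) and incubated 48 h at 26 °C. The endpoint was the minimum amount per disk giving a colourless, opaque but viable halo, meaning violacein loss without growth inhibition. Kojic acid and Cu2O served as positive controls.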
Background: In agar diffusion tests the substance spreads into inoculated agar from a disc or well.

Experiment [2] has as its system Chromobacterium violaceum. The experiment can be described thus: Inhibition of quorum sensing system in Chromobacterium violaceum ATCC 31532 assessed as inhibition of violacein pigment production at 30 ug/disk after 48 hrs by NCCLS disk diffusion method. The essentials: as §1
For experiment [3], the system named is Chromobacterium violaceum. The experiment is described as follows: Antibacterial activity against Chromobacterium violaceum ATCC 31532 assessed as growth inhibition at 2.5 to 30 ug/disk after 48 hrs by NCCLS disk diffusion method. The class given is functional, organism-based.

As for `C=C1CC/C=C(\C)CC[C@H](C(=C)C)[C@@H](O)/C=C(\COC(C)=O)CC[C@H]1O`, in experiment [1], the INH is 7.5 µg. Consider `C=C(C)[C@@H]1CC[C@@H](C)[C@H](O)CC[C@@H](C)CC(=O)C[C@@H](C)[C@H](O)C1`, for which the inhibition entry in experiment [2] is “inactive”.

Regarding `C=C(C)[C@H]1CC/C(C)=C/CC[C@](C)(O)[C@H](O)CC/C(COC(C)=O)=C/[C@@H]1O`, the INH in experiment [1] amounted to 7.5 µg.

On to `C=C(C)[C@@H]1C/C=C(\COC(C)=O)CC[C@@H](O)C(=C)CC/C=C(\C)CC1`, for which, in experiment [2], the inhibition result was “inactive”.

Take `C=C(C)[C@H]1CC/C(C)=C/CCC(C)(C=O)CC/C(COC(C)=O)=C/[C@@H]1O` (stereo not given in full): the INH in experiment [1] turned out to be 7.5 µg. In the case of `C=C(C)[C@@H]1CC[C@@H](C)[C@H](O)CC[C@H](C)CC2(O)C[C@@H](C)[C@@H](C1)O2`, the “growth inhibition (GI)” value in experiment [3] is “inactive”. The INH in experiment [1] stood at 7.5 µg.

On to `C=C(C)[C@H]1C[C@H](O)/C(C)=C/CC[C@@]2(C)O[C@@H]2CC/C(COC(C)=O)=C/[C@@H]1O`, for which, in experiment [1], the INH was 30 µg. As for `C=C(C)[C@@H]1C/C=C(/COC(C)=O)CC[C@H]2O[C@]2(C)CC/C=C(\C)CC1`, the inhibition result in experiment [2] is “inactive”. Still for that read-out and setting: the same measure for `C=C(C)[C@@H]1C/C=C(\COC(C)=O)CC[C@@H](O)/C(C)=C\C/C=C(\C)CC1`: “inactive”; for `C=C(C)[C@H]1CC/C(C)=C/CC[C@@](C)(O)[C@H](O)CC/C(CO)=C/[C@@H]1O`: “inactive”. The same measure, in the same setting: the same measure for `C=C(C)[C@H]1CC/C(C)=C/CC[C@@]2(C)O[C@@H]2CC/C(C=O)=C/[C@@H]1O`: “inactive”; for `C=C(C)[C@H]1CC/C(C)=C/CC[C@]2(C)O[C@H]1/C=C(\COC(C)=O)CC[C@H]2O`: “inactive”. The same measure, in the same setting: the value for `C=C(C)[C@H]1CC/C(C)=C/CC[C@@]2(C)O[C@@H]2CCC(C=O)=CC1=O` was “inactive”. Take `O=c1cc(CO)occ1O`: the INH in experiment [1] amounted to 90 µg. `C=C(C)[C@H]1CC/C(C)=C/C/C=C(/C)[C@@H](O)CC/C(COC(C)=O)=C\[C@@H]1OC(C)=O`: the INH in experiment [1] came to 7.5 µg. `C=C(C)[C@H]1CC[C@@](C)(O)[C@H]2CCC(=C)[C@@H](CC/C(CO)=C/[C@@H]1O)O2`: the inhibition result in experiment [2] is “inactive”. The same measure, in the same setting: the same measure for `C=C(C)[C@H]1CC/C(C)=C/CC[C@@]2(C)O[C@@H]2CC/C(COC(C)=O)=C\[C@@H]1O`: “inactive”.

Turning to `C=C(C)[C@@H]1CC[C@@H](C)[C@H](OC(C)=O)CC[C@@H](C)CC(=O)C[C@@H](C)[C@H](OC(C)=O)C1`, in experiment [1], the INH stood at 15 µg. For `C=C(C)[C@H]1CC/C(C)=C/CC[C@@]2(C)O[C@@H]2CC/C(CO)=C\[C@@H]1O`, in experiment [2], the inhibition entry is “inactive”.

Take `C=C(C)[C@H]1CC/C(C)=C/CC[C@@](C)(Cl)[C@H](O)CC/C(COC(C)=O)=C\[C@@H]1OC(C)=O`: the inhibition entry in experiment [2] is “inactive”.

Regarding `C=C(C)[C@@H]1CC[C@@H](C)[C@H](O)CC[C@H](C)CC(=O)C[C@@H](C)[C@H](O)C1`, the INH in experiment [1] was found to be 7.5 µg. For `C=C(C)[C@H]1CC/C(C)=C/C/C=C(\C)[C@H](O)CC/C(COC(C)=O)=C\[C@@H]1OC(C)=O`, the INH in experiment [1] was found to be 2.5 µg.

In the case of `C=C(C)[C@H]1CC/C(C)=C/CC[C@@]2(C)O[C@H]1/C=C(\CO)CC[C@H]2O`, the INH in experiment [1] was determined as 30 µg. The same measure, in the same setting: the value for `C=C(C)[C@@H]1CC[C@@H](C)C(=O)CC[C@H](C)CC(=O)C[C@@H](C)[C@H](OC(C)=O)C1` was 7.5 µg.

For the compound `C=C(C)[C@@H]1CC[C@@H](C)C(=O)CC[C@H](C)CC(=O)C[C@@H](C)[C@H](O)C1`, in experiment [2], the inhibition entry was “inactive”. On the same count and under the same terms, the same measure for `C=C(C)[C@@H]1CC[C@@H](C)[C@H](O)CC[C@@H](C)CC2(O)C[C@@H](C)[C@@H](C1)O2`: “inactive”; for `C=C(C)[C@H]1CC/C(C)=C/CC[C@@](C)(O)[C@@H]2CC/C(=C/[C@@H]1O)CO2`: “inactive”. The same measure, in the same setting: the value for `C=C(C)[C@H]1CC/C(C)=C/C/C=C(/C)[C@H](O)CC/C(COC(C)=O)=C/[C@@H]1O` was “inactive”; that for `C=C(C)[C@H]1CC/C(C)=C/CC[C@@]2(C)O[C@@H]2CC/C(COC(C)=O)=C\[C@@H]1OC(C)=O` was “inactive”. `C=C1CC/C=C(\C)CC[C@H](C(=C)C)[C@@H](OC(C)=O)/C=C(/COC(C)=O)CC[C@H]1O`: in experiment [1], the INH came out at 7.5 µg. Same read-out and setting: the value for `C=C(C)[C@H]1CC/C(C)=C/CC[C@@](C)(Cl)[C@H](O)CC/C(COC(C)=O)=C/[C@@H]1O` was 7.5 µg.

Regarding `C=C(C)[C@@H]1CC[C@@H](C)[C@H](OC(C)=O)CC[C@H](C)CC(=O)C[C@@H](C)[C@H](OC(C)=O)C1`, the “growth inhibition (GI)” value in experiment [3] was “inactive”. The INH in experiment [1] is 30 µg. In the case of `C=C(C)[C@@H]1CC[C@@H](C)C(=O)CC[C@H](C)CC2(O)C[C@@H](C)[C@@H](C1)O2`, in experiment [2], the inhibition entry was “inactive”. Take `C=C(C)[C@H]1CC[C@@](C)(I)[C@H]2CC[C@@](C)(O2)[C@@H](I)CC/C(COC(C)=O)=C/[C@@H]1O`: the inhibition result in experiment [2] is “inactive”. `C=C(C)[C@H]1CC/C(C)=C/CC[C@@](C)(Cl)[C@H](O)CC/C(CO)=C/[C@@H]1O`: the INH in experiment [1] turned out to be 30 µg. As to `C=C(C)[C@H]1CC/C(C)=C/CCC(C)C(=O)CC/C(COC)=C/[C@@H]1O` (stereo not given in full), the inhibition result in experiment [2] was “inactive”. The same measure, in the same setting: the value for `CC(=O)OCC12CC[C@H]3O[C@]3(C)CCC3OC3(C)CC[C@H]([C@]3(C)CO3)[C@@H](O)C1O2` (stereo not given in full) was “inactive”; that for `C=C(C)[C@@H]1C/C=C(\COC(C)=O)CC[C@@H](O)[C@](C)(Cl)CC/C=C(\C)CC1` was “inactive”.
